From ChEMBL document CHEMBL3046309, “Dihydropiperazine neonicotinoid compounds. Synthesis and insecticidal activity” (J Agric Food Chem, 2003)
The source made the active and inactive calls. The calls are words filed in the database; no cut-off is given here.

Assays:
[1] = target: T1, Nicotinic acetylcholine receptor alpha 5 subunit (Musca domestica, UniProt A9XFY4); assay: Displacement of [3H]imidacloprid from nicotinic acetylcholine receptor in Musca domestica (house fly) head membrane after 1 hr by liquid scintillation counting analysis
T1 sequence (A9XFY4 whole entry): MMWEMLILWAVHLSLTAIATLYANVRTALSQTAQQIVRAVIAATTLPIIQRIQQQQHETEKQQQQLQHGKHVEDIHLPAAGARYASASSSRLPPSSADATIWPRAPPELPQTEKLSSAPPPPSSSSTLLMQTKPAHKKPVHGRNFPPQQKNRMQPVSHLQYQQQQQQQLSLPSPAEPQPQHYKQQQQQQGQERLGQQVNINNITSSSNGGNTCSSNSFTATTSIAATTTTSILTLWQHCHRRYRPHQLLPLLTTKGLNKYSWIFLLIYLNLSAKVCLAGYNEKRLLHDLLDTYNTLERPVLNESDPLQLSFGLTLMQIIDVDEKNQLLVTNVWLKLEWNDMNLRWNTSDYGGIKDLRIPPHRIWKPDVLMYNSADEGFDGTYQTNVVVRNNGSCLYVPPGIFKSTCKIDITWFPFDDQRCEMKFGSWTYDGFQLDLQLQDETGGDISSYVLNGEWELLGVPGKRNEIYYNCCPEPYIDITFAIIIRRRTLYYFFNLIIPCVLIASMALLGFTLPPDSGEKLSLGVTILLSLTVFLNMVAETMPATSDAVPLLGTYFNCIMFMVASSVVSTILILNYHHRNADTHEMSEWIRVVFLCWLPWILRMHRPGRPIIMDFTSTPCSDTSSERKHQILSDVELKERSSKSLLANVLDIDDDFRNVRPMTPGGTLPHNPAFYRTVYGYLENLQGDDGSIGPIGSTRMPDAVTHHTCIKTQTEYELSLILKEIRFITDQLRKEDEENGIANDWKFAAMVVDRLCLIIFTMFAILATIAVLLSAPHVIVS
Procedure, shortened: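 Housefly heads separated from liquid-nitrogen-frozen adults, homogenized in ice-cold sucrose/EDTA/Tris-HCl/PMSF buffer. Membranes were prepared by 1000g then twice 35000g spins, resuspended in 50 mM Tris-HCl pH 7.4 and stored at -80 °C. Binding buffer was 120 mM NaCl, 50 mM Tris-HCl pH 7.4, with [3H]imidacloprid at 2 nM final and DMSO ≤0.25%. Incubation 1 h at 22 °C, then GF/C filtration. Nonspecific binding was set with 10^-4 M nicotine. Three runs in triplicate.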

Aphis gossypii [2] = assay: Insecticidal activity against Aphis gossypii (cotton aphid) infested expanded cotyledon stage of summer crookneck squash seedlings assessed as mortality at 5 ppm applied as spray after 72 hr by dissecting binocular microscopic analysis relative to control; format: functional
Procedure, shortened: (§1)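 Four replicate plants per rate; controls were eight plants sprayed with blank-stock diluent. Plants held 72 h at about 74 °F, 40% RH, 24 h photoperiod. Live nonwinged aphids were counted on cotyledon undersides. Percent control was calculated by Abbott's correction against the solvent blank.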

Aphis gossypii [3] = assay: Insecticidal activity against Aphis gossypii (cotton aphid) infested expanded cotyledon stage of summer crookneck squash seedlings assessed as mortality at 50 ppm applied as spray after 72 hr by dissecting binocular microscopic analysis relative to control; format: functional; procedure, shortened: as §1
Aphis gossypii [4] = assay: Insecticidal activity against Aphis gossypii (cotton aphid) infested expanded cotyledon stage of summer crookneck squash seedlings assessed as mortality at 0.5 ppm applied as spray after 72 hr by dissecting binocular microscopic analysis relative to control; format: functional; procedure, shortened: as §1
Aphis gossypii [5] = assay: Insecticidal activity against Aphis gossypii (cotton aphid) infested expanded cotyledon stage of summer crookneck squash seedlings assessed as mortality at 0.78 ppm applied as spray after 72 hr by dissecting binocular microscopic analysis relative to control; format: functional; procedure, shortened: as §1
Bemisia tabaci = assay: Insecticidal activity against Bemisia tabaci (sweet potato whitefly); format: functional, organism-based
Nephotettix cincticeps = assay: Insecticidal activity against Nephotettix cincticeps (green rice leafhopper); format: functional, organism-based
Nilaparvata lugens = assay: Insecticidal activity against Nilaparvata lugens (brown plant hopper); format: functional, organism-based

Compound	Ki [1] [nM]	mortality at 5 ppm (Aphis gossypii [2]) [%]	mortality at 50 ppm (Aphis gossypii [3]) [%]	mortality at 0.5 ppm (Aphis gossypii [4]) [%]	mortality at 0.78 ppm (Aphis gossypii [5]) [%]	Activity (Bemisia tabaci)	Activity (Nephotettix cincticeps)	Activity (Nilaparvata lugens)
CN(C)C(=O)/C(=N\C#N)N(C)Cc1ccc(Cl)nc1	3830	< 50	50	–	–	–	–	–
O=C1/C(=N\O)NCCN1Cc1ccc(Cl)nc1	–	50	70	< 50	–	–	–	–
O=C1NCCN(Cc2ccc(Cl)nc2)C1=O	400	90	90	50	–	–	–	–
O=C1/C(=N\S(=O)(=O)C(F)(F)F)NCCN1Cc1ccc(Cl)nc1	593	90	90	< 50	–	–	–	–
O=C1C(=S)NCCN1Cc1ccc(Cl)nc1	1780	50	90	50	–	–	–	–
N#C/N=C1\NCCN1Cc1ccc(Cl)nc1	17	90	90	–	–	–	–	–
CN1CCN(Cc2ccc(Cl)nc2)/C(=N/C#N)C1=O	6	–	90	–	90	Active	Active	Active
CN1C/C(=N\C#N)N(Cc2ccc(Cl)nc2)CC1=O	–	< 50	70	–	–	–	–	–
CN1CCN(CC2CCOC2)/C(=N\C#N)C1=O (stereo not drawn)	517	< 50	< 50	–	–	–	–	–
CN1CCN(Cc2cnc(Cl)s2)/C(=N\C#N)C1=O	4	–	90	–	70	–	–	–
N#C/N=C1/NCCN(Cc2ccc(Cl)nc2)C1=O	441	50	90	< 50	–	–	–	–
NC(=S)N/N=C1/NCCN(Cc2ccc(Cl)nc2)C1=O	3920	< 50	< 50	–	–	–	–	–
CO/N=C1/NCCN(Cc2ccc(Cl)nc2)C1=O	1530	70	90	50	–	–	–	–
CN1CCN=C(N(C#N)Cc2ccc(Cl)nc2)C1=O	–	< 50	< 50	–	–	–	–	–
